Laboratory results published in article PMC2865857 (Journal of molecular biology, 2010).
Where no end group is shown, it is not given here. [ ]: non-standard residue; d: D form. Lys(Me2) = CN(C)CCCC[C@H](N)C(=O)O

Legend:
[1] = target: T1, human 53BP1 tandem Tudor domain (Homo sapiens, UniProt Q12888); experiment: other fluorescence titration
[2] = target: T1, human 53BP1 tandem Tudor domain; experiment: Binding of peptides to the 53BP1 tandem Tudor domain by tryptophan fluorescence; conditions: for decrease in binding affinity relative to p53K382me2: ratio of Kd values, 25°C (Fig. 2a, b; Fig. 3e)
In short: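 Synthetic Fmoc-made peptides were HPLC-purified. Intrinsic tryptophan fluorescence was measured at 25°C on 0.5 μM protein with increasing peptide, exciting at 295 nm and recording emission at 305–405 nm over three scans. Kd came from a nonlinear quadratic binding fit, averaged over three experiments ± SD.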

Compound	decrease in binding affinity relative to p53K382me2 ([2]; tryptophan fluorescence)	other results
H4K20me2 peptide (15–23) (from UniProt P62805 16-24)	–	Kd [1]: 1300 nM
p53K372me2: p53 peptide (367–377) dimethylated at Lys372 (SHLKS[Lys(Me2)]KGQST)	22 fold	–
p53H380AK382me2: p53K382me2 peptide (377–386) with His380 substituted with Ala (TSRAK[Lys(Me2)]LMFK)	16 fold	–
CSCC[C@H](NC(=O)[C@H](CC(C)C)NC(=O)[C@H](CCCCN(C)C)NC(=O)[C@H](CCCCN)NC(=O)[C@H](Cc1c[nH]cn1)NC(=O)[C@H](CCCNC(=N)N)NC(=O)[C@H](CO)NC(=O)[C@@H](N)[C@@H](C)O)C(=O)N[C@@H](Cc1ccccc1)C(=O)N[C@@H](CCCCN)C(=O)O [p53K382me2]	–	Kd [2]: 900 nM
unmodified p53 peptide: unmodified p53 peptide, residues 377–386 (TSRHKKLMFK; UniProt P04637 377-386, looked up, fragment)	–	association of 53BP1 tandem Tudor domain with peptide (in words) ([2]; Fig. 2a, measured by tryptophan fluorescence or Isothermal Titration Calorimetry): does not associate
p53K382me2L383A: p53K382me2 peptide (377–386) with Leu383 replaced (TSRHK[Lys(Me2)]AMFK)	–	effect of residue replacement on the Kd relative to p53K382me2 (in words) ([2]; tryptophan fluorescence, 25°C (Fig. 2a)): virtually no effect

Further lines, with some results ahead:

decrease in binding affinity relative to p53K382me2 ([2]; tryptophan fluorescence)	Compound	other results
11 fold	p53K381AK382me2: p53K382me2 peptide (377–386) with Lys381 substituted with Ala (TSRHA[Lys(Me2)]LMFK)	–
22 fold	p53K370me2: p53 peptide (366–375) dimethylated at Lys370 (SSHL[Lys(Me2)]SKKGQ)	–
